Bioassay records: PubChem BioAssay, Sanford-Burnham Center for Chemical Genomics
STEP inh: STEP (human) phosphatase inhibition | inhibition, % at 20 µM | recombinant STEP, OMFP fluorogenic substrate, fluorescence | actives 0.25% (n = 360,000) | P54829 | AID 588621;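 active means inhibition at 20 µM, scaled per plate between control wells, above about 37%, limit read from the data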
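Assay system: isolated STEP enzyme. Buffer or medium: pH 6.0 Bis-Tris with DTT and Tween 20. Also added: fluorogenic phosphatase substrate OMFP at 25 µM final. Dosing: 20 µM, 1% DMSO. Timing: 20 min reaction, room temperature, in the dark. Measured by: fluorescence intensity, excitation 480 nm, emission 540 nm. Evaluation: normalized % inhibition.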
SUMO1-SIM PPI: SUMO1-SIM interaction modulation; AID 602429; P63165; actives 0.33% (n = 360,000); inhibition, % at 20 µM; SUMO1 binding to a labelled peptide, TR-FRET, 1 h; in the data active means inhibition above about 37%
Target sequence (P63165 whole entry, looked up): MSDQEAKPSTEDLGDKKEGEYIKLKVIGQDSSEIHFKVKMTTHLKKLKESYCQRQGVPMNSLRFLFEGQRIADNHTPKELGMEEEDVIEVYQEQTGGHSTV
DNMT1 block: DNMT1 (human) enzyme inhibition; P26358; DNMT1 molecular beacon, Hinp1I cleavage, fluorescence; inhibition (reported as % activation of signal), % at 10 µM; actives 0.83% (n = 360,000); AID 588458; in the data active means inhibition above about 50%
Scp1 inh: inhibitors of human Scp-1 phosphatase | inhibition, % at 20 µM | Q9GZU7 | actives 0.88% (n = 340,000) | Recombinant Scp1, phosphopeptide, malachite green phosphate absorbance;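 active means inhibition above about 50% at 20 µM, limit read from the data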
Target sequence (Q9GZU7 76-261 limits assumed): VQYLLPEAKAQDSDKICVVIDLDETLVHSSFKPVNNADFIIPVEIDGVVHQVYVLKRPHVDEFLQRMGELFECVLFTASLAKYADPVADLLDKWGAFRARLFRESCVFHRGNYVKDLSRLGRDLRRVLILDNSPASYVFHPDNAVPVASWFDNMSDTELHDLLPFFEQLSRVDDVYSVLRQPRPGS
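System: SCP-1 catalytic domain; Reagent: Phospho 17-mer peptide substrate; Doses: one concentration, 20 µM, with 1.0% DMSO; Incubation: 45 min room-temperature reaction, 5 min colour, 30 min stabiliser; Signal: Phosphate-binding colour reagent, absorbance read at 630 nm.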
LMPTP block: blocks human LMPTP phosphatase; P24666; recombinant LMPTP-A, OMFP fluorogenic substrate, fluorescence intensity; inhibition, % at 20 µM; actives 0.22% (n = 360,000); AID 651560;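 active means compounds that cut the enzyme signal by at least half of the control window in the single-dose screen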
Target sequence (P24666 whole entry, looked up): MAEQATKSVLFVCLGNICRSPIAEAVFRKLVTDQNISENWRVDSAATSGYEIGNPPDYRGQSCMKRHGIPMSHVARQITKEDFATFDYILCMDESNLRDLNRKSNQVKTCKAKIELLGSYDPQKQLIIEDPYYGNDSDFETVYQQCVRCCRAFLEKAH
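Material: LMPTP-A; amount: 0.625 nM enzyme; doses: single 20 µM dose; times: reaction 50 min, room temperature, dark; technique: fluorescence intensity of OMFP turnover product; benchmarks: no-enzyme and uninhibited controls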
DNMT1 interf DR: shows spectral interference in the DNMT1 beacon assay; shares compounds with DNMT1 block; 200 tested, under 10 active; molecular beacon fluorescence, spectral interference counter-screen; IC50, µM; call rule not given here
DNMT1 confirm: confirmation of human DNMT1 inhibitors; shares compounds with DNMT1 block; DNMT1 molecular beacon HinP1I cleavage, fluorescence; inhibition, % at 10 µM; actives 8% (n = 2,300);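 active means average inhibition of at least 30% in the single-concentration confirmation test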
DNMT1 interf: counter-screen for DNMT1 inhibitors: spectral interference. shares compounds with DNMT1 block. activation (fluorescence interference), % at 10 µM. actives 1% (n = 2,300). DNMT1 molecular beacon spectral interference counterscreen, fluorescence 485/520;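 active means activation of at least 30% at 10 µM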;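 further: DNMT1 catalytic domain with a HinP1I cleavage step and a FAM/dabcyl DNA beacon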
Large screens that a line does not name were inactive (follow-up assays come after a bar, where shown). Shown are actives, neighbours in structure and some others; about 1.7% of the full set was active somewhere.

CCn1cc(/C=C(\NC(=O)c2ccc(OC)c(OC)c2)C(=O)N2CCN(C)CC2)c2ccccc21	none
Cc1ccc(-n2nc3c(c2NC(=O)c2ccc(Br)o2)CSC3)c(C)c1	DNMT1 block 53 | DNMT1 confirm inactive | DNMT1 interf inactive
COc1ccc(OC)c(C2C(C(=O)c3ccccc3)=C(C)Nc3nc4ccccc4n32)c1 (centres undefined)	none
COc1ccc(NS(=O)(=O)c2ccc(O)c(NC(=O)c3cc4c(C)nn(-c5ccc(F)cc5)c4s3)c2)cc1	DNMT1 block 97 | DNMT1 interf DR inactive | DNMT1 confirm 69 | DNMT1 interf inactive
CCS(=O)(=O)N1Cc2cc(C(=O)N(C)C)nc(-c3cccc(-c4ccc(F)cc4)c3)c2[C@@H]1CCO	none (no result: STEP inh, DNMT1 block, Scp1 inh)
CCn1ccnc1CN(C)Cc1cn(-c2ccc(C)cc2)nc1-c1ccc(F)cc1	DNMT1 block 59.9 | DNMT1 confirm inactive | DNMT1 interf inactive
O=[N+]([O-])c1ccc2[nH]ccc2c1	none (no result: STEP inh, DNMT1 block, Scp1 inh)
CCC(CC)C(C(=O)NCc1ccccc1)N(C)Cc1ccc(Cl)c(Cl)c1 (centres undefined)	none (no result: STEP inh, DNMT1 block, Scp1 inh)
N#Cc1c(-c2cccc(Br)c2)cc(-c2ccco2)[nH]c1=O	DNMT1 block 87.2 | DNMT1 confirm inactive | DNMT1 interf inactive
CC(C)(C)c1cc2nc3c(c(=O)n2[nH]1)CN(Cc1ccccc1)C3=O	none
CC1=C/C(=C\c2ccc(Br)o2)C(=O)O1	DNMT1 block 106, Scp1 inh 82 | DNMT1 interf DR inactive | DNMT1 confirm 46 | DNMT1 interf inactive
O=C(CN1C(=O)NC2(CCCCC2)C1=O)Nc1ccc(Cl)cc1	none
C=CCN(c1nc(C)cc(OC)n1)S(=O)(=O)c1ccc(C)cc1	DNMT1 block 96.7 | DNMT1 confirm inactive | DNMT1 interf inactive
CCOC(Cn1c(SCc2cc(C(C)=O)ccc2OC)nc2ccccc2c1=O)OCC	none
O=C(C1CC(=O)N(c2ccc(Cl)cc2)C1)N1CCN(Cc2ccc3c(c2)OCO3)CC1 (centres undefined)	none
O=c1c2c([nH]c3ccccc13)C(=C1CCCC1)CC2	DNMT1 block 92, LMPTP block 59 | DNMT1 confirm inactive | DNMT1 interf inactive
NC(=O)NC(=O)CC1S/C(=N/N=C2\CSC(=O)N2)NC1=O (centres undefined)	none
Cc1ccc(NC(=O)CSc2ncc(-c3ccccc3)n2C(=O)c2ccccc2)cc1	none
COC(=O)CC1OCC=C2CN3CCC45C6=CC(=O)C(=O)C([N+](=O)[O-])=C6NC4C1C2CC35 (centres undefined)	DNMT1 block 85 (no result: Scp1 inh) | DNMT1 interf DR inactive | DNMT1 confirm 53 | DNMT1 interf inactive
COc1ccc2nc(C)cc(Nc3ccc(N4CCN(C)CC4)cc3)c2c1	DNMT1 block 70 | DNMT1 interf DR inactive | DNMT1 confirm 33 | DNMT1 interf inactive
O=C(c1cc2ncc(Br)cn2n1)N1CCOCC1	none
CCOC(=O)/C=c1/s/c(=C/c2ccc3cc(OC)ccc3c2)c(=O)n1CC(=O)NCC1CCCO1 (centres undefined)	DNMT1 block 54 | DNMT1 confirm inactive | DNMT1 interf inactive
Cc1cc2c(c(=O)n1Cc1cccnc1)C(Cc1ccccc1)C(C#N)=C(N)O2 (centres undefined)	DNMT1 block 56 | DNMT1 confirm inactive | DNMT1 interf inactive
Cc1cccn2c(=O)c(C(=O)NC3CC(C)CC(C)(C)C3)c(O)nc12 (centres undefined)	none
COc1ccc(-c2csc(NC(=S)NC(=O)/C=C/c3ccco3)n2)cc1Br	none
CSC1=NSC2=NC(=O)/C(=C/c3coc4ccc(O)cc4c3=O)C(=N)N12	SUMO1-SIM PPI 41.7, DNMT1 block 82.3 | DNMT1 confirm inactive | DNMT1 interf inactive
C=CCn1c(SCc2ccc3c(c2)OCO3)nc2scc(-c3ccco3)c2c1=O	DNMT1 block 103 | DNMT1 confirm inactive | DNMT1 interf inactive
Cc1cccc(C(=O)OCC(=O)NCc2ccco2)c1	none
Cc1ccc(N(CC(=O)N/N=C/c2cccnc2)S(=O)(=O)c2ccccc2)cc1	none
Oc1cccc2cc3cccc(O)c3c(O)c12	DNMT1 block 87 | DNMT1 interf DR inactive | DNMT1 confirm 77 | DNMT1 interf inactive
COC(=O)c1ccc(Nc2nc(-c3ccncc3)nc3ccccc23)cc1	none
CCOC(=O)c1sc(NC(=O)OC)c(C(=O)OC)c1C	none
CCOC(=O)N1CCN(C(C(=O)NC2CCCC2)c2cccc(OC)c2OC)CC1 (centres undefined)	none (no result: STEP inh, DNMT1 block, Scp1 inh)
Cc1ccccc1C(=O)O[C@H]1[C@H](Cc2ccccc2)NS(=O)(=O)[C@H]2CC3C=C[C@]12O3	none
COCC1CCCCN1C(=O)c1ccc(OC)c(OC2CCN(C(C)C)CC2)c1 (centres undefined)	none
Cc1nn(Cc2ccc(Cl)cc2)c(C)c1NC(=O)CSc1nc2c(c(C(F)(F)F)n1)CCc1ccccc1-2	DNMT1 block 51 | DNMT1 confirm inactive | DNMT1 interf inactive
Cc1cc(C)c(NC(=S)N(CCN(C)C)Cc2cccs2)c(C)c1	none
NC(=O)CC(NC(=O)Cc1ccc(Br)cc1)c1ccc(N2CCC(Br)CC2)c([N+](=O)[O-])c1 (centres undefined)	DNMT1 block 77 | DNMT1 confirm inactive | DNMT1 interf inactive
O=C(CCc1nc2ccccc2c(=O)[nH]1)Nc1nnc(SCc2ccccc2F)s1	DNMT1 block 77 | DNMT1 confirm inactive | DNMT1 interf inactive
CCOC(=O)c1c(NC(=O)COC(=O)c2cnccn2)sc(C(=O)NC)c1C	none
COc1ccccc1C(C(=O)NCc1ccccc1)N(C(=O)c1csnn1)C1CC1 (centres undefined)	none
C=CCNC(=O)c1ccc2c(c1)N(CC)C(=O)c1ccccc1S2	none
O=C(CNC(=O)c1ccc([N+](=O)[O-])cc1)N/N=C\c1ccc(OC(=O)c2ccccc2)cc1	DNMT1 block 85.3 | DNMT1 interf DR inactive | DNMT1 confirm 38.3 | DNMT1 interf inactive
CC1(C(=O)NCCC(F)(F)F)Cc2c(-c3cccc(C(F)(F)F)c3)ccnc2O1 (centres undefined)	none (no result: Scp1 inh)
CN(C)CCN(C(=O)/C=C/c1cccs1)c1nc2c(F)cc(F)cc2s1	DNMT1 block 58 | DNMT1 confirm inactive | DNMT1 interf inactive
CC(=O)c1ccc(C(=O)Nc2sc3c(c2C(N)=O)CCN(Cc2ccccc2)C3)cc1	DNMT1 block 84 (no result: Scp1 inh) | DNMT1 confirm inactive | DNMT1 interf inactive
O=C(COc1c(Br)cc(Br)cc1Br)N/N=C/c1ccco1	none
O=C(N/N=C/c1ccc([N+](=O)[O-])s1)c1ccncc1	none
Cc1ccsc1/C=N/N=C/c1sccc1C	DNMT1 block 56 | DNMT1 confirm inactive | DNMT1 interf inactive
S=c1[nH]nc(-c2ccco2)n1/N=C/C=C/c1ccco1	DNMT1 block 82.6 | DNMT1 confirm inactive | DNMT1 interf inactive
Cc1cc(/C=C2\SC(=S)NC2=O)c(C)n1C	SUMO1-SIM PPI 43, DNMT1 block 92 | DNMT1 confirm inactive | DNMT1 interf inactive
